# Data from ChEMBL document CHEMBL1151898 (J Nat Prod, 2009).
# Legend:
# [1] = molecular target: T1, Xanthine dehydrogenase/oxidase (Bos taurus, UniProt P80457); test: Activity at bovine xanthine oxidase at 25 uM preincubated for 10 mins; conditions: cattle
# [2] = molecular target: T1, Xanthine dehydrogenase/oxidase; test: Activity at bovine xanthine oxidase at 50 uM; conditions: cattle
# [3] = molecular target: T1, Xanthine dehydrogenase/oxidase; test: Inhibition of bovine xanthine oxidase assessed as reduction of cytochrome c at 25 uM preincubated for 10 mins; conditions: cattle
# [4] = molecular target: T1, Xanthine dehydrogenase/oxidase; test: Inhibition of bovine xanthine oxidase assessed as reduction of cytochrome c at 50 uM; conditions: cattle
# [5] = molecular target: T1, Xanthine dehydrogenase/oxidase; test: Activity at bovine xanthine oxidase at 10 uM; conditions: cattle
# [6] = molecular target: T1, Xanthine dehydrogenase/oxidase; test: Ratio of kcat to km for bovine xanthine oxidase at 50 uM; conditions: cattle
# [7] = molecular target: T1, Xanthine dehydrogenase/oxidase; test: Ratio of kcat to km for bovine xanthine oxidase at 25 uM preincubated for 10 mins; conditions: cattle
# [8] = molecular target: T1, Xanthine dehydrogenase/oxidase; test: Activity at bovine xanthine oxidase at 25 uM; conditions: cattle
# [9] = molecular target: T1, Xanthine dehydrogenase/oxidase; test: Inhibition of bovine xanthine oxidase assessed as reduction of cytochrome c at 10 uM; conditions: cattle
# [10] = molecular target: T1, Xanthine dehydrogenase/oxidase; test: Ratio of kcat to km for bovine xanthine oxidase at 25 uM; conditions: cattle
# [11] = molecular target: T1, Xanthine dehydrogenase/oxidase; test: Inhibition of bovine xanthine oxidase assessed as reduction of cytochrome c; parameters: concentration or dose not given beside the values; conditions: cattle
# [12] = molecular target: T1, Xanthine dehydrogenase/oxidase; test: Ratio of kcat to km for bovine xanthine oxidase at 10 uM; conditions: cattle
# [13] = molecular target: T1, Xanthine dehydrogenase/oxidase; test: Inhibition of bovine xanthine oxidase assessed as reduction in xanthine turnover at 50 uM; conditions: cattle
# [14] = molecular target: T1, Xanthine dehydrogenase/oxidase; test: Inhibition of bovine xanthine oxidase assessed as reduction in xanthine turnover at 10 uM; conditions: cattle
# [15] = molecular target: T1, Xanthine dehydrogenase/oxidase; test: Ratio of kcat to km for bovine xanthine oxidase at 25 uM preincubated for 10 mins relative to control; conditions: cattle
# [16] = molecular target: T1, Xanthine dehydrogenase/oxidase; test: Inhibition of bovine xanthine oxidase assessed as decrease in production of superoxide at 50 uM relative to control; conditions: cattle
# How it was run: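 Superoxide followed indirectly by cytochrome c reduction. A550 monitored (Δε550 = 19.6 mM−1cm−1), initial rates vs no-inhibitor control. 25°C, 0.1 M MOPS, 0.2 mM EDTA, 0.1 M KCl, pH 7.4.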
# [17] = molecular target: T1, Xanthine dehydrogenase/oxidase; test: Inhibition of bovine xanthine oxidase assessed as reduction in xanthine turnover at 25 uM; conditions: cattle
# [18] = molecular target: T1, Xanthine dehydrogenase/oxidase; test: Inhibition of bovine xanthine oxidase assessed as reduction in free enzyme turnover at 50 uM relative to control; conditions: cattle
# [19] = molecular target: T1, Xanthine dehydrogenase/oxidase; test: Inhibition of bovine xanthine oxidase assessed as reduction in free enzyme turnover at 50 uM relative to control; conditions: cattle
# [20] = molecular target: T1, Xanthine dehydrogenase/oxidase; test: Inhibition of bovine xanthine oxidase assessed as reduction in free enzyme turnover at 10 uM relative to control; conditions: cattle
# [21] = molecular target: T1, Xanthine dehydrogenase/oxidase; test: Inhibition of bovine xanthine oxidase
# T1 sequence (P80457 whole entry): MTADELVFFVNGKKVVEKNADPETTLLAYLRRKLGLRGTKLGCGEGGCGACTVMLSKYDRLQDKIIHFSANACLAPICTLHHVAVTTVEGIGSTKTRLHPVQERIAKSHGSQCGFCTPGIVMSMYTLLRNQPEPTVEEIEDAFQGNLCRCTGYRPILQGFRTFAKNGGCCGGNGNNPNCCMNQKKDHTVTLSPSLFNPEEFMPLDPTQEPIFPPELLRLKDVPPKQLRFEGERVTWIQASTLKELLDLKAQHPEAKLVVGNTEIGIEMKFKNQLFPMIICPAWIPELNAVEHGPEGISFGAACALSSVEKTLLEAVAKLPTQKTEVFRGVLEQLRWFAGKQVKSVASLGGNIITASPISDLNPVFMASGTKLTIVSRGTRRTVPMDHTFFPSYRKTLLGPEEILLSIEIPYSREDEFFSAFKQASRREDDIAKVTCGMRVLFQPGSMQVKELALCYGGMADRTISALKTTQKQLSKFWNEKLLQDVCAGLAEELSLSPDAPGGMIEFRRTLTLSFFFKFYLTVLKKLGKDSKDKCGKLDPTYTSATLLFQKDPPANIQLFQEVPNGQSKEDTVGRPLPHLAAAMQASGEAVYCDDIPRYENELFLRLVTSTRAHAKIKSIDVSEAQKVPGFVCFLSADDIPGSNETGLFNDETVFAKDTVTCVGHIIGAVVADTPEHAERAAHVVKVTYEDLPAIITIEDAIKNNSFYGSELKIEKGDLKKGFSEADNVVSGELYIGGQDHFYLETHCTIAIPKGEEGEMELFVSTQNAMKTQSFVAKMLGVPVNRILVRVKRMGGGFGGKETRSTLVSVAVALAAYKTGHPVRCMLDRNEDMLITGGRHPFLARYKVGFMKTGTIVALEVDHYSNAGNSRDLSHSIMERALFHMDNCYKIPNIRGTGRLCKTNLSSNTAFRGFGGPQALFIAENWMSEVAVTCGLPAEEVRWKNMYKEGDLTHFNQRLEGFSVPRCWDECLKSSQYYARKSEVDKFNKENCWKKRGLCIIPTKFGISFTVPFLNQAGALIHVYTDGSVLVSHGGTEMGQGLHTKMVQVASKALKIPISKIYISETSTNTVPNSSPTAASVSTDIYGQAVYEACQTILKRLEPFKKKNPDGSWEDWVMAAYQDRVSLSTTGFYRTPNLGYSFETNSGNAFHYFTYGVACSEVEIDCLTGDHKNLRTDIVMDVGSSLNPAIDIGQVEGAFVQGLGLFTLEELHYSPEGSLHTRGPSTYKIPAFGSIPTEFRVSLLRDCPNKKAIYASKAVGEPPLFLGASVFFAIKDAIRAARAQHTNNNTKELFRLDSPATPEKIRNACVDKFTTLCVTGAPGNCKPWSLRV
SMILES,Kcat [1],Kcat [2],Activity [3],Activity [4],Kcat [5],Kcat/Km [6],Kcat/Km [7],Kcat [8],Activity [9],Kcat/Km [10],Activity [11],Kcat/Km [12],inhibition at 50 µM [13],inhibition at 10 µM [14],also measured
COc1cc(/C=C/C(=O)CC(=O)/C=C/c2ccc(O)c(OC)c2)ccc1O [CURCUMIN],6.5 s⁻¹,5 s⁻¹,150 nM/s,150 nM/s,2.6 s⁻¹,5.1e+06 M⁻¹ s⁻¹,3.9e+06 M⁻¹ s⁻¹,4.3 s⁻¹,160 nM/s,6.5e+06 M⁻¹ s⁻¹,150 nM/s,4.8e+06 M⁻¹ s⁻¹,> 80%,60%,
COc1cc(C2Oc3cc([C@H]4Oc5cc(O)cc(O)c5C(=O)[C@@H]4O)ccc3OC2CO)ccc1O (stereo partly specified) [SILIBININ],6.9 s⁻¹,4 s⁻¹,120 nM/s,140 nM/s,5.8 s⁻¹,110000 M⁻¹ s⁻¹,70000 M⁻¹ s⁻¹,13.3 s⁻¹,160 nM/s,130000 M⁻¹ s⁻¹,150 nM/s,140000 M⁻¹ s⁻¹,50%,50%,fold change (FC) [15]: 80; inhibition at 50 µM [16]: 20%; inhibition at 25 µM [17]: 50%
O=c1c(O)c(-c2ccc(O)c(O)c2)oc2cc(O)cc(O)c12 [QUERCETIN],8.1 s⁻¹,12.4 s⁻¹,110 nM/s,80 nM/s,3.8 s⁻¹,20000 M⁻¹ s⁻¹,50000 M⁻¹ s⁻¹,1.9 s⁻¹,140 nM/s,10000 M⁻¹ s⁻¹,100 nM/s,1.6e+06 M⁻¹ s⁻¹,,,fold change (FC) [18]: 170; fold change (FC) [19]: 170; fold change (FC) [20]: 20
O=c1cc(-c2ccc(O)c(O)c2)oc2cc(O)cc(O)c12 [LUTEOLIN],3.8 s⁻¹,12.2 s⁻¹,110 nM/s,71 nM/s,6.2 s⁻¹,20000 M⁻¹ s⁻¹,50000 M⁻¹ s⁻¹,4.5 s⁻¹,100 nM/s,30000 M⁻¹ s⁻¹,82 nM/s,200000 M⁻¹ s⁻¹,,,Ki [21]: 1900 nM
Oc1ncnc2[nH]ncc12 [ALLOPURINOL],1.3 s⁻¹,4.3 s⁻¹,28 nM/s,120 nM/s,5.9 s⁻¹,110000 M⁻¹ s⁻¹,7000 M⁻¹ s⁻¹,11.8 s⁻¹,140 nM/s,150000 M⁻¹ s⁻¹,140 nM/s,320000 M⁻¹ s⁻¹,,,
